Among all 360,000 compounds or so, about 5,400 (1.5%) were called active. For the sample, actives were picked, then their nearest neighbours and some compounds at random. Values without a mark were called inactive.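 How the source made its calls: active means inhibition above a per-plate cutoff, the mean inhibition of test compounds on that plate plus 3 SD (cut at about 49% in these data); inactive means the rest.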
What follows are compounds tested against Trace amine-associated receptor 1 (Homo sapiens) (UniProt Q96RJ0) (assay: human TAAR1 antagonists, primary screen, Fluo-8 calcium fluorescence, CHO RD-HGA16 cells (AID 624466;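 further: 0% = DMSO plus EC80 beta-PEA response and 100% = DMSO alone without agonist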)). Conditions: CHO RD-HGA16 TAAR1, Fluo-8 calcium fluorescence, antagonist; at 3 µM; hits give high values.
Sequence of Trace amine-associated receptor 1 (Homo sapiens) (Q96RJ0 whole entry, looked up): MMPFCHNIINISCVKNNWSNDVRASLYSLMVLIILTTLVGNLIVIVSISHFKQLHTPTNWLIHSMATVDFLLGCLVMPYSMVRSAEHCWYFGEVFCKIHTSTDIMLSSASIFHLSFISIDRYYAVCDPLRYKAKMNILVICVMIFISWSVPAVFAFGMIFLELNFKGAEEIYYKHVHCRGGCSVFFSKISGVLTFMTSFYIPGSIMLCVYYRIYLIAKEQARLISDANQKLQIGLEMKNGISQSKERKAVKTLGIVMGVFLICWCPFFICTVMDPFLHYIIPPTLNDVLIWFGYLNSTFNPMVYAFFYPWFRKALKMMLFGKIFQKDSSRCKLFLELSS
Method in brief: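 Material: RD-HGA16 CHO cells with stable hTAAR1 and Gα16; Dosing: single nominal final test compound concentration of 3 µM; Schedule: seeding 17-24 h prior, 75-min 37 °C, 30-min RT dye loading; Detection: kinetic Fluo-8 calcium fluorescence measurement; Measure: % inhibition from peak post-agonist over basal fluorescence ratio; Benchmarks: vehicle and agonist controls.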
`Cc1nc(N2CCN(c3ccccn3)CC2)c2c(C)c(C(=O)Nc3ccc(F)c(Cl)c3)sc2n1` was tested, and the inhibition was -1.25%. In the case of `O=C(N/N=C/c1ccc(OCC2COCCO2)cc1)c1ccc(Br)cc1` (stereo unspecified), the inhibition is reported as 18.2%. With `Cc1nc2ccccc2n1CC(=O)N/N=C/c1cccs1` the inhibition was 56.9% (active). For `CC(C)(C)n1nc2c(c1NC(=O)c1ccc(S(=O)(=O)N3CCCC3)cc1)CS(=O)C2` (stereo unspecified), the inhibition was 4.79%. For `O=C(NNC(=S)NCc1ccccc1)c1ccc(OC(F)F)cc1`, the inhibition was -12.5%. In the case of `CCN1C(=O)C(CC(=O)Nc2cc(C)ccc2C)SC1=Nc1ccc(S(N)(=O)=O)cc1` (stereo unspecified), the inhibition is reported as 6.51%. For `CCOC(=O)C1=CN(Cc2ccc(Br)cc2)S(=O)(=O)NC1C` (stereo unspecified), the inhibition was 49.1% (active). For `CCN(CC)c1ccc(/C=N/NC(=O)c2cnccn2)c(O)c1`, the inhibition was 48.9% (active). In the case of `CCCCNc1c(-c2cccc(Sc3ccc(OC)cc3)c2)nc2ccccn12`, the inhibition is reported as 87.9% (active). With `CCOC(=O)c1cc2c(ccn2C)n1CC(=O)N1CCC(C)CC1` the inhibition was -7.37%. For `COc1ccc(C(=O)Oc2ccc(-c3nnco3)cc2)cc1S(=O)(=O)N1CCOCC1`, the inhibition was 60.2% (active). Compound `Cc1ccccc1-n1nnc2c(=O)oc3ccccc3c21` has an inhibition of -7.09%. Compound `CCC(=O)N1Cc2cc(C(=O)NCc3cccc(F)c3)nc(-c3cccc(C4=CCCC4)c3)c2[C@H]1CCO` has an inhibition of -2.34%. `NC(=O)C1=C[C@@H](c2csc3ccccc23)C[C@@H](OCc2ccc(CO)cc2)O1` showed an inhibition of 17.2%. Compound `Cc1c(Cl)cnc(NC(=O)COC(=O)c2ccc(S(=O)(=O)NCc3ccco3)cc2)c1Cl` has an inhibition of -10.1%. For `Cc1cc(Cl)c(S(=O)(=O)NCc2cccnc2)cc1OCC(N)=O`, the inhibition was -0.54%. Compound `C=CCN=C1NC(c2cccc(C(F)(F)F)c2)C(C(=O)OC)=C(C)N1C` (stereo unspecified) has an inhibition of 5.15%. `O=C(NCCc1ccccc1)C1CC1` was tested, and the inhibition was 1.61%. `O=C(NN=Cc1ccc2c(c1)CCC2)c1ccccc1O` was tested, and the inhibition was 10.7%. `CCOc1ccccc1CN1CCN(C2CCC2)CC1CCO` (stereo unspecified) showed an inhibition of 6.95%. `COc1ccc(C(=O)N(C)Cc2ccc(OC)c(OC)c2OC)cc1S(=O)(=O)N1CCOCC1` showed an inhibition of -9.36%. In the case of `Cc1cccc(C(=O)Nc2ccc(C(=O)/C=C/c3cccs3)cc2)c1`, the inhibition is reported as 59.9% (active). In the case of `COc1ccccc1NS(=O)(=O)c1ccc(C(=O)N2CCN(c3ccccc3O)CC2)cc1`, the inhibition is reported as 58.1% (active). `CCOC(=O)c1cc2cc(OC)ccc2n1C1CCN(C)CC1` gave an inhibition of -4.73%. `COC(=O)C1=C(C)N(Cc2cccc(C(F)(F)F)c2)C(=NCc2ccccc2)NC1c1ccccc1C(F)(F)F` (stereo unspecified) was tested, and the inhibition was -4.18%. `C=CCN1C(=O)N(Cc2ccccc2)c2ccccc2S1(=O)=O` gave an inhibition of -0.33%. With `CCCCn1c(SCC(=O)N2CCC(C(=O)OCC)CC2)nc2cc(S(N)(=O)=O)ccc21` the inhibition was -5.42%. Compound `Cc1cc(NCCc2c[nH]c3ccccc23)ccc1Oc1cccnc1` has an inhibition of 21.6%. In the case of `O=C(O)/C=C\C(=O)Nc1ccc(OCc2ccccc2)cc1`, the inhibition is reported as 4.01%. `O=C(OCC(=O)N1CCOCC1)c1ccc2ccccc2c1` gave an inhibition of -11.6%. For `CCOC(=O)[C@]12CCCC=C1N(CCC1=CCCCC1)C(=O)[C@H](CC(=O)NCCCCc1ccccc1)C2`, the inhibition was -5.96%. With `C/C(=N\NC(=O)c1cc(-c2ccc(O)cc2)nc2ccccc12)c1cccnc1` the inhibition was -2.53%. With `COC(=O)[C@]1(Cc2ccccc2)NC=C(C(=O)c2ccccc2)[C@@H]1c1cccc(OC)c1` the inhibition was -1.81%. With `COc1ccc(Nc2ncc(F)c(N3CCOCC3)n2)cc1` the inhibition was 7.62%. Work on `CCC(c1nnnn1-c1ccc2c(c1)OCCO2)N1CCN(c2ccc(C(F)(F)F)cn2)CC1` (stereo unspecified) yielded an inhibition of 24.4%. Work on `O=C(O)CSCc1ccc(C(=O)O)o1` yielded an inhibition of 8.93%. Compound `O=C(c1cc(-c2ccc(Cl)s2)nc2ccccc12)N1CCOCC1` has an inhibition of 23.2%. In the case of `Cc1cc(C(C)(C)C)oc1C(=O)N(CC(=O)NC1CCCC1)Cc1ccc(Cl)cc1`, the inhibition is reported as 56.4% (active). Compound `NS(=O)(=O)c1cccc(NC(=O)COC(=O)c2cc([N+](=O)[O-])ccc2N2CCCC2)c1` has an inhibition of 7.66%. With `C[C@H](CO)N1C[C@H](C)[C@@H](CN(C)C(=O)Nc2ccccc2F)OCc2cn(nn2)CCCC1=O` the inhibition was 6.99%. `Cc1ccc(C)c(OCCC(=O)OCC(=O)NC(=O)NCc2ccccc2)c1` was tested, and the inhibition was -20.1%. With `O=S(=O)(NCCc1ccccn1)c1cc(Cl)cc(Cl)c1O` the inhibition was -19.9%. `CCOC(=O)C(Cc1ccc(N)cc1)N1C(=O)c2ccccc2C1=O` (stereo unspecified) gave an inhibition of 10.7%. `CC(=O)c1c(C)[nH]c(C(=O)COC(=O)c2cccs2)c1C` showed an inhibition of 36%. With `CCOC(=O)Cn1c2c(n(-c3ccc(F)cc3)c1=O)C=C(c1ccccc1)[C@@H](C)C(C(=O)N(C)C1CCCCC1)=C2` the inhibition was -25%. With `Nc1nnc(SCC(=O)Nc2ccc3nc(SCC(=O)Nc4ccccc4)sc3c2)s1` the inhibition was 48.9% (active). For `COc1ccc(Nc2ncc(C(=O)N3CCN(c4ccccc4OC)CC3)c3ccccc23)cc1`, the inhibition was 49.5% (active). `Nc1c(C(=O)c2cccs2)sc2nsc(SCCN3CCCCC3)c12` was tested, and the inhibition was 61.2% (active). `C[C@H]1[C@H](c2ccccc2)Oc2cc(Br)ccc2S(=O)(=O)N1Cc1cccc(F)c1` gave an inhibition of 0.32%. In the case of `O=C(Nc1ccc(Br)cc1)C1CCC(=O)N1Cc1ccccc1Cl` (stereo unspecified), the inhibition is reported as 11.4%. For `COc1ccc2c(c1)C(SCC(=O)NCc1ccccc1)CC(C)(C)O2` (stereo unspecified), the inhibition was 13%. Compound `CSc1ccc(C#N)cc1NC(=O)c1cccc(Cl)c1` has an inhibition of -1.36%. `Cc1c(NS(=O)(=O)c2cccc(C(=O)Nc3ccc(SC(F)F)cc3)c2)c(=O)n(-c2ccccc2)n1C` was tested, and the inhibition was 51.8% (active). Compound `O=C(COc1ccc(Cl)cc1)NCCSc1ccccc1` has an inhibition of 0.81%. Compound `S=C(NN=C1CCN(Cc2ccccc2)CC1)NC1CCCCC1` has an inhibition of -2.21%. For `COc1ccccc1CNC(=O)C1CCCN(S(=O)(=O)c2cccc3cccnc23)C1` (stereo unspecified), the inhibition was -10.9%. `CCN(CC)CCN(C)C(c1ccnc2ccccc12)c1nnnn1-c1ccc2c(c1)OCCO2` (stereo unspecified) was tested, and the inhibition was 4.47%. `CC(C)(C)NC(=O)c1cccc(NC(=O)Cc2ccc(Br)cc2)c1` gave an inhibition of -5.95%. In the case of `Cc1cc(OCCCCOc2ccc(C#N)cc2)ccc1[N+](=O)[O-]`, the inhibition is reported as 51.1% (active). With `O=C(CSc1nc(-c2ccco2)cc(C(F)(F)F)n1)NCc1cccs1` the inhibition was 58.2% (active). `NC(=O)C1CCN(C(=O)c2cn(-c3ccccc3)nc2-c2cccnc2)CC1` showed an inhibition of -9.79%. With `Cc1nc(N2CCOCC2)c2c(C)c(C(=O)Nc3ccc(C(F)(F)F)cc3)sc2n1` the inhibition was 15.7%. For `COc1ccc(CCNc2ncnc3nc[nH]c23)cc1OC`, the inhibition was 42.1%. With `Fc1ccc2[nH]c3c(N4CCSCC4)ncnc3c2c1` the inhibition was 64.4% (active). Compound `Cc1cccc(NC(=S)NCCc2ccc(Cl)cc2)c1C` has an inhibition of -16.5%. In the case of `CC1CCCN(c2cccc3c2S(=O)(=O)N(Cc2ccc(F)cc2)[C@@H](C)[C@H](c2ccccc2)O3)C1` (stereo partly specified), the inhibition is reported as -13.7%. Work on `O=C1[C@H]2[C@@H](c3ccc(C(F)(F)F)cc3)N[C@]3(CCCN(Cc4ccc(Br)cc4)C3=O)[C@H]2C(=O)N1Cc1ccccc1` yielded an inhibition of -23.7%. With `Cc1ccc2nc(CN(C)C(=O)[C@@H](Cc3ccccc3)NC(=O)[C@H]3O[C@@H](n4ccc(=O)[nH]c4=O)[C@H](O)[C@@H]3O)[nH]c2c1` the inhibition was -7.68%. With `CCCCCCCCN1C(=O)[C@@H](CC(=O)NCCCC)C[C@@]2(C(=O)OC)C1=C[C@H](C(C)(C)C)O[C@@H]2C` the inhibition was -28.5%. `COCCCn1cc(CN2CC(N(C)C)CS2(=O)=O)nn1` (stereo unspecified) showed an inhibition of -29.3%. With `O=C(N[C@H](Cc1ccccc1)C(=O)N1CCCN(Cc2cccs2)CC1)[C@H]1O[C@@H](n2ccc(=O)[nH]c2=O)[C@H](O)[C@@H]1O` the inhibition was -9.92%. For `CC(=O)N1CCc2cc(S(=O)(=O)NC3CCCCC3)ccc21`, the inhibition was 6.97%. Work on `C=CCn1c(=O)c(C(=O)NCc2ccc3c(c2)OCO3)c(O)c2ccccc21` yielded an inhibition of -8.39%. In the case of `Cc1ccc(C2NC(C(=O)O)CS2)cc1` (stereo unspecified), the inhibition is reported as -13.1%. Work on `O=c1[nH]c(-c2ccccc2)cn1C1CCN(Cc2ccc(-c3nc4ccc(F)cc4nc3-c3ccccc3)cc2)CC1` yielded an inhibition of 9.33%. `C=CC[C@@H](Cc1ccc(F)cc1)C(=O)OC[C@H]1CCCN1C(=O)[C@H](CC=C)CC(=O)N(CCO)Cc1ccccc1` was tested, and the inhibition was 39.6%. `CN1C(=O)C2CC(O)C(SC3CC4C(=O)N(C)C(=O)C4CC3O)CC2C1=O` (stereo unspecified) showed an inhibition of 2.98%. `O=C1c2ccccc2C(Nc2ccc3c(c2)OCCO3)N1Cc1ccco1` (stereo unspecified) was tested, and the inhibition was 60.2% (active). `Cc1ccc(-c2nn(-c3ccccc3)cc2C(=O)Nc2cccc(S(=O)(=O)N3CCOCC3)c2)cc1` was tested, and the inhibition was 11%. With `CCCCc1c(-c2ccc(Cl)cc2)ncn1CCc1ccccc1OC` the inhibition was 49.6% (active). `CCCc1c(-c2ccccc2F)ncn1Cc1ccccc1OC` was tested, and the inhibition was -7.18%.

From PubChem BioAssay AID624466 (The Scripps Research Institute Molecular Screening Center, 2012)
